Only some compounds are listed: those with a hit (about 2.8% of all), similar ones and a draw of the others.
SIRT5 block: SIRT5 desuccinylase inhibitors, primary screen, biochemical, fluorescence imaging, single point, set 5. NAD-dependent protein deacylase sirtuin-5, mitochondrial (Homo sapiens), Q9NXA8. hit rate 1.1% among 330,000. inhibition, % at 15 µM. Purified SirT5, succinyl-peptide AMC, trypsin-coupled fluorescence; in the data active = inhibition above about 15%
Target sequence (Q9NXA8 whole entry, looked up): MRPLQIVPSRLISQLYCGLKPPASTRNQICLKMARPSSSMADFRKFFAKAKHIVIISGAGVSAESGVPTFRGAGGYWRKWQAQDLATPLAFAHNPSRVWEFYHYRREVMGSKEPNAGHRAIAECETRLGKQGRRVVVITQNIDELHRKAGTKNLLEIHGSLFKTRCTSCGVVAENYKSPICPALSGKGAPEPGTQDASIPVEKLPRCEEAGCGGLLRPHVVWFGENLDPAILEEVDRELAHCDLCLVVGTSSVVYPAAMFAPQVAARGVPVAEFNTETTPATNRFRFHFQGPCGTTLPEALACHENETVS
E-sel inducer: E-selectin induction in HUVECs, primary screen, imaging, HUVEC, immunofluorescence imaging, single point | P16581 | normalized: neutral wells 0, TNF-alpha wells 100 | activation, % at 7.58 µM | hit rate 0.37% among 260,000;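 active = mean E-selectin-positive cell signal at least 10% of the positive control, reached in at least 60% of replicates, without over 20% cell loss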
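material = human umbilical vein endothelial cells (HUVEC), E-selectin induction | quantity = 3,000 cells/well | medium = EGM-2 growth medium on 0.1% gelatin-coated wells | technique = immunofluorescence imaging | read-out basis = % PE-positive cells | control set = TNF-alpha positive control, DMSO neutral control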
DENV2 CPE rescue: inhibitors of DENV2 cytopathic effect, primary screen, cell-based, plate reader, single concentration; DENV2-infected cells, cytopathic effect rescue; CPE inhibition, % at 9.99 µM; hit rate 1.7% among 350,000; AID 651640, 2012; in the data active = CPE inhibition above about 20%, passing the limit was not always enough; tested in BHK-21 cells;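 also: 0% = median of neutral control wells and 100% = median of positive control wells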
An asterisk follows results filed as active.

`CC(C)OC(=O)c1cccnc1N1CCN(c2cccc(Cl)c2)CC1` gave SIRT5 block -4, E-sel inducer 34* and DENV2 CPE rescue -1.
For CC(C)COc1ccc(-c2nn(-c3ccccc3)cc2CO)cc1 the results were SIRT5 block 2 and DENV2 CPE rescue -4.
COc1ccc(-c2nnc3ccc(SCC(=O)N4CCOCC4)nn23)cc1 was read as SIRT5 block -1, E-sel inducer 0 and DENV2 CPE rescue inconclusive.
COC(=O)c1cccc(NC(=O)c2ccc3c(c2)C(=O)N(C(C)(C)C)C3=O)c1 was read as SIRT5 block -4 and DENV2 CPE rescue inconclusive.
`O=C(C[C@@H]1CC[C@H]2[C@@H](COC[C@@H](O)CN2CC2CCCCC2)O1)NCc1ccc(F)cc1` gave SIRT5 block 9, E-sel inducer 0 and DENV2 CPE rescue 7.
`C[C@H]1CN([C@@H](C)CO)C(=O)CCCn2cc(nn2)CO[C@H]1CN(C)Cc1cccc(O)c1` gave SIRT5 block -1, E-sel inducer 0 and DENV2 CPE rescue -2.
Screening COc1cccc(NC(=O)CN(C)C(=O)c2cccc(S(=O)(=O)N3c4ccccc4CC3C)c2)c1 (centres undefined) returned SIRT5 block -2, E-sel inducer 0 and DENV2 CPE rescue 58*.
`O=C(Nc1cc(F)ccc1F)N[C@H]1CC[C@H](CCNC(=O)c2cnccn2)O[C@H]1CO` gave SIRT5 block 2, E-sel inducer 0 and DENV2 CPE rescue -8.
Screening Oc1ccc(-c2cnns2)c(O)c1 returned SIRT5 block 31*, E-sel inducer 2 and DENV2 CPE rescue 13.
C[C@@H]1CN([C@H](C)CO)C(=O)c2cc(C#Cc3ccccc3F)cnc2O[C@@H]1CN(C)C(=O)C1CC1 was read as SIRT5 block -4, E-sel inducer 1 and DENV2 CPE rescue 14.
For Cn1cnc(S(=O)(=O)N[C@H]2C=C[C@@H](CC(=O)N3CCN(c4ccccc4)CC3)O[C@@H]2CO)c1 the results were SIRT5 block 1, E-sel inducer 0 and DENV2 CPE rescue -4.
Screening C[C@@H]1CN([C@H](C)CO)C(=O)c2cccc(NC(=O)c3nc4ccccc4s3)c2O[C@@H]1CN(C)Cc1ccc(C(=O)O)cc1 returned SIRT5 block 4, E-sel inducer 1 and DENV2 CPE rescue -2.
`CCN(CC)S(=O)(=O)c1ccc(N2CCOCC2)c(NC(=O)c2cccc3c(=O)c(C)c(-c4ccccc4)oc23)c1` gave SIRT5 block -3, E-sel inducer 0 and DENV2 CPE rescue -7.
`CN(C)CC(=O)Nc1ccc2c(c1)[C@H]1C[C@@H](CC(=O)NCc3cccc(F)c3)O[C@H](CO)[C@H]1O2` gave SIRT5 block -1, E-sel inducer 0 and DENV2 CPE rescue -5.
Screening O=C(C[C@@H]1C=C[C@@H](NS(=O)(=O)c2cccc(F)c2)[C@H](CO)O1)N1CCCCC1 returned SIRT5 block 9, E-sel inducer 0 and DENV2 CPE rescue 5.
Screening C[C@@H]1CCCCO[C@@H](CN(C)C(=O)c2ccccc2)[C@H](C)CN([C@@H](C)CO)C(=O)c2cc(NC(=O)Nc3ccc(F)cc3)ccc2O1 returned SIRT5 block 7, E-sel inducer 0 and DENV2 CPE rescue 9.
CC[C@H]1C/C=C\Cc2ccccc2[C@@H](C(=O)C[C@@H](O)CC(C)=O)OC1=O was read as SIRT5 block 18*, E-sel inducer -2 and DENV2 CPE rescue -9.
`CC(C)c1ccc(NC2CCCN(C(=O)CCN3CCCC3=O)C2)cc1` (centres undefined) gave SIRT5 block 0, E-sel inducer 1 and DENV2 CPE rescue -13.
`O=C(CN1CCN(C(c2ccccc2)c2ccccc2)CC1)N1CCOCC1` gave SIRT5 block -10 and DENV2 CPE rescue 23*.
`COc1ccc(S(=O)(=O)Nc2ccc3c(c2)C(=O)N([C@H](C)CO)C[C@H](C)[C@@H](CN(C)Cc2ccc(C(F)(F)F)cc2)OCCCC[C@H](C)O3)cc1` gave SIRT5 block 15, E-sel inducer 1 and DENV2 CPE rescue 7.
Screening Cc1c(NC(=O)c2cccc(NC(=O)Cc3ccc(Cl)cc3)c2)c(=O)n(-c2ccccc2)n1C returned SIRT5 block -4, E-sel inducer 6 and DENV2 CPE rescue -5.
COC(=O)c1ccc(CSc2nnc(CS(=O)Cc3ccc(Br)cc3)n2-c2ccccc2)cc1 (centres undefined) was read as SIRT5 block 18*, E-sel inducer 0 and DENV2 CPE rescue 5.

Assay outcomes from PubChem.
